Blank lines part the entries; values can stand above or below the compound they belong to.
Key:
PfPK6 = molecular target: T1, PfPK6 (Plasmodium falciparum, UniProt Q8IDW1); assay: KinaseSeeker split luciferase assay on PfPK6; assay type: biochemical; conditions: for fold increase in potency on PfPK6: compared to IKK16; for selectivity (preference) for PfPK6 over PfGSK3: ratio of IC50 values; for activity on PfPK6, in words: screen at 1 μM
T1 sequence (Q8IDW1 1-305): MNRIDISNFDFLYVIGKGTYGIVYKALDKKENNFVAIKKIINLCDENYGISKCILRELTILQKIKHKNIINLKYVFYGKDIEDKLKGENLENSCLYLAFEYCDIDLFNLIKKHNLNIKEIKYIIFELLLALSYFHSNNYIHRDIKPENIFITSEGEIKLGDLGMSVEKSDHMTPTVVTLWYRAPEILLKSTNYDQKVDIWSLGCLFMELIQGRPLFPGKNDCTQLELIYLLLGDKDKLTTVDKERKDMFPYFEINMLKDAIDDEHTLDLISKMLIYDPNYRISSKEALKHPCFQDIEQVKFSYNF

468 human kinases = assay: DiscoverX KINOMEscan panel, selectivity score; assay type: binding; conditions: for no. of kinase hits: 1 μM, 468 human kinases, PoC ≤10% (>90% inhibition); for reduction in selectivity: S10 (1 μM) compared to IKK16
PfGSK3 = molecular target: T2, PfGSK3 (Plasmodium falciparum, UniProt O77344); assay: KinaseSeeker split luciferase assay on PfGSK3; assay type: biochemical; conditions: for activity on PfGSK3, in words: screen at 1 μM
T2 sequence (O77344 1-440): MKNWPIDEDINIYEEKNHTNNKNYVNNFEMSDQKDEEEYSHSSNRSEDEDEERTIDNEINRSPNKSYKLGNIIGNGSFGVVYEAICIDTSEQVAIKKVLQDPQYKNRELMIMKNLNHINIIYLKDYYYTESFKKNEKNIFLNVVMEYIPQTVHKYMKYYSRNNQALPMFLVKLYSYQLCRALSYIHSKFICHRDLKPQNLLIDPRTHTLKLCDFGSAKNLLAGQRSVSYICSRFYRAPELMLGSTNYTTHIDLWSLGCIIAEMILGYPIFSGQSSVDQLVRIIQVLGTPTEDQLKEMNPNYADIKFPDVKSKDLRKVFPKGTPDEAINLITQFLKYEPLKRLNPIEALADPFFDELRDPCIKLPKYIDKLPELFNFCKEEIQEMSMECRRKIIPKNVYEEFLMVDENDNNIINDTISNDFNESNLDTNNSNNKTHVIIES
Outline: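 Split-luciferase binding assay: lysate with Cfluc-PfGSK3 fusion plus Fos-Nfluc, incubated 2 h with test compound in DMSO (or DMSO control) and a kinase-specific probe. Luminescence was read immediately after luciferin reagent. % inhibition = (control − sample)/control × 100. Compounds were first counter-screened against split luciferase, then screened at 1 μM.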

PfCDPK1 = conditions: read-out: PfCDPK1 IC50; cited from earlier work
HepG2 cells = assay: HepG2 CellTiter-Glo cytotoxicity assay; assay type: cell-based, human; conditions: HepG2, 2 μM
Outline: (§1)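 HepG2 cells were grown in DMEM with 10% FBS, 1% NEAA and 1% L-glutamine, without antibiotics. They were seeded at 4000 cells/well and left overnight at 37 °C, 5% CO₂. Test compound was added at 200 nM or 2 μM, in quadruplicate, with DMSO held constant, for 48 h. Viability was read by CellTiter-Glo 2 luminescence. % viability is the average of two experiments.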

[1] = HepG2 CellTiter-Glo cytotoxicity assay; assay type: cell-based, human; conditions: human, HepG2 cells
Outline: as §1

[2] = in words; cited from earlier work
[3] = rats, in words; cited from earlier work
Pf3D7 = conditions: read-out: Pf3D7 blood stage EC50; blood stage proliferation; cited from earlier work

SMILES: O=C(c1ccc(Nc2ncc(Cl)c(-c3cc4ccccc4s3)n2)cc1)N1CCC(N2CCCC2)CC1 [Compound 18r, (4-((4-(Benzo[b]thiophen-2-yl)-5-chloropyrimidin-2-yl)amino)phenyl)(4-(pyrrolidin-1-yl)piperidin-1-yl)methanone]
- fold increase in potency on PfPK6 (PfPK6): 20 fold
- selectivity (preference) for PfPK6 over PfGSK3 (PfPK6): 9 fold
- no. of kinase hits (468 human kinases): 88
- reduction in selectivity (468 human kinases): ~2 fold

SMILES: N[C@H]1CC[C@H](Nc2nc(Nc3ccc(C(=O)N4CCCCC4)cc3)c3ncn(-c4cccc(F)c4)c3n2)CC1 [Purfalcamine]
- IC50 (PfCDPK1): 17 nM

SMILES: O=C(c1ccc(Nc2nccc(-c3ccco3)n2)cc1)N1CCC(N2CCCC2)CC1 [Compound 18e, (4-((4-(Furan-2-yl)pyrimidin-2-yl)amino)phenyl)(4-(pyrrolidin-1-yl)piperidin-1-yl)methanone]
- activity on PfGSK3, in words (PfGSK3): inactive
- fold decrease in potency on PfPK6 (PfPK6; compared to thiophene 18c): more than 3 fold

SMILES: c1ccc(CNc2nccc(-c3cc4ccccc4s3)n2)cc1 [Compound 4h, 4-(Benzo[b]thiophen-2-yl)-N-benzylpyrimidin-2-amine]
- activity on PfGSK3, in words (PfGSK3): inactive
- remaining activity at 1 µM (PfPK6; read-out: PfPK6 PoC@1 μM): 100%
- activity on PfPK6, in words (PfPK6): inactive

SMILES: Cc1cnc(Nc2ccc(C(=O)N3CCC(N4CCCC4)CC3)cc2)nc1-c1cc2ccccc2s1 [Compound 18n, (4-((4-(Benzo[b]thiophen-2-yl)-5-methylpyrimidin-2-yl)amino)phenyl)(4-(pyrrolidin-1-yl)piperidin-1-yl)methanone]
- fold increase in potency on PfPK6 (PfPK6): 9 fold
- selectivity (preference) for PfPK6 over PfGSK3 (PfPK6): ~16 fold
- more cytotoxicity than IKK16 (HepG2 cells): ~40%
- no. of kinase hits (468 human kinases): 100
- reduction in selectivity (468 human kinases): ~2 fold

SMILES: c1ccc2sc(-c3ccnc(Nc4ccc(CN5CCC(N6CCCC6)CC5)cc4)n3)cc2c1 [Compound 12, 4-(Benzo[b]thiophen-2-yl)-N-(4-((4-(pyrrolidin-1-yl)piperidin-1-yl)methyl)phenyl)pyrimidin-2-amine]
- activity on PfGSK3, in words (PfGSK3): abolished activity
- fold increase in potency on PfPK6 (PfPK6): ~3 fold
- viability at 48 h, 200 nM [1]: 100%

SMILES: O=C(c1ccc(Nc2nccc(-c3cc4ccccc4s3)n2)cc1)N1CCC(N2CCCC2)CC1 [IKK16, reference compound]
- LE PfPK6 (ligand efficiency) (PfPK6; PfPK6 pIC50/number of heavy atoms in the molecule): 0.26
- no. of kinase hits (468 human kinases): 41
- toxicity in a resazurin-based cell viability assay [2]: low toxicity
- oral bioavailability [3]: orally bioavailable

SMILES: Cc1cn2c(-c3ccnc(NCC4CC4)n3)c(-c3ccc(F)c(NS(C)(=O)=O)c3)nc2cc1CN(C)C [ML10]
- EC50 (Pf3D7): 2.1 nM

SMILES: O=C(c1ccc(Nc2ncc(Cl)c(-c3ccc(Cl)s3)n2)cc1)N1CCC(N2CCCC2)CC1 [Compound 23d, (4-((5-Chloro-4-(5-chlorothiophen-2-yl)pyrimidin-2-yl)amino)phenyl)(4-(pyrrolidin-1-yl)piperidin-1-yl)methanone]
- no. of kinase hits (468 human kinases): 103

Results, then the compound that gave them:

- IC50 (PfGSK3): < 100 nM
- no. of kinase hits (468 human kinases): 64
- reduction of promiscuity (kinase hits) (468 human kinases; compared to 23d, from 103 to 64 kinase hits): ~40%
SMILES: O=C(NCCCN1CCOCC1)c1ccc(Nc2ncc(Cl)c(-c3ccc(Cl)s3)n2)cc1 [Compound 23e, 4-((5-Chloro-4-(5-chlorothiophen-2-yl)pyrimidin-2-yl)amino)-N-(3-morpholinopropyl)benzamide]

- fold increase in potency on PfGSK3 (PfGSK3; compared to IKK16): 2 fold
- fold increase in potency on PfPK6 (PfPK6): ~3 fold
SMILES: CN1CCN(CCCNC(=O)c2ccc(Nc3nccc(-c4cc5ccccc5s4)n3)cc2)CC1 [Compound 9f, 4-((4-(Benzo[b]thiophen-2-yl)pyrimidin-2-yl)amino)-N-(3-(4-methylpiperazin-1-yl)propyl)benzamide]

- activity on PfGSK3, in words (PfGSK3): no activity
- activity on PfPK6, in words (PfPK6): no activity
SMILES: Cn1cc(NC(=O)c2ccc(Nc3nccc(-c4cc5ccccc5s4)n3)cc2)cn1 [Compound 9k, 4-((4-(Benzo[b]thiophen-2-yl)pyrimidin-2-yl)amino)-N-(1-methyl-1H-pyrazol-4-yl)benzamide]

- no. of kinase hits (468 human kinases): 32
SMILES: O=C(NCCCN1CCOCC1)c1ccc(Nc2nccc(-c3cc4ccccc4s3)n2)cc1 [Compound 9g, 4-((4-(Benzo[b]thiophen-2-yl)pyrimidin-2-yl)amino)-N-(3-morpholinopropyl)benzamide]

Source: paper PMC9574854 (Journal of Medicinal Chemistry, 2022)
